Source: PubChem BioAssay
Many of the other results were omitted from the sample, so hits are more common in it than they were.
Pf Dd2 inh – inhibitors of Plasmodium falciparum Dd2 growth. AID 1159554. activity change, % at 10 µM. 2.3% of 94,000 active. P. falciparum Dd2 growth, SYBR Green, 72 h; hits give low values; in the data active means activity change below about -80%; inconclusive means no clear call, values can overlap the other calls
IDH1 mut inh – inhibitors of human IDH1 R132H; AID 624101; 0.18% of 70,000 active; IDH1 R132H reductase, diaphorase/resazurin fluorescence, 60 min; inhibition, % at 10 µM; O75874; in the data active means inhibition above about 34%; inconclusive means no clear call, values can overlap the other calls; inactive means below about 11%;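 further: 0% = DMSO and 100% = no enzyme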
Target sequence (O75874 whole entry R132H): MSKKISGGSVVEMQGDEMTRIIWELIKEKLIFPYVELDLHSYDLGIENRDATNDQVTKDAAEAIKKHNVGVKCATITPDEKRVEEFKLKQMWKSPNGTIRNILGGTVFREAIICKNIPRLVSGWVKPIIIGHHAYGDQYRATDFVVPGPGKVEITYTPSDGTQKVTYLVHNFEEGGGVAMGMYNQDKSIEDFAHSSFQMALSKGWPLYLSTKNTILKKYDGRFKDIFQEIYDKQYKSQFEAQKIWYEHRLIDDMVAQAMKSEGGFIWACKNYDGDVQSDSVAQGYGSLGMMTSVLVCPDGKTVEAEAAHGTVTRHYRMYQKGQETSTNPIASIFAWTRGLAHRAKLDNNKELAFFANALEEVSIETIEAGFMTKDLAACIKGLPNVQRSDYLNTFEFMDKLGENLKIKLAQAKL
GASC1 inh – blocks human GASC-1 (KDM4C) demethylase activity; Q9H3R0; 0.15% of 96,000 active; inhibition, % at 12.5 µM; GST-KDM4C 2-372, H3K9me3 peptide, LANCE TR-FRET;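 active means mean replicate inhibition above about 25%, with at least 55% of replicates also reaching it, limit read from the data, passing the limit was not always enough; inconclusive means only one of those two conditions met; inactive means neither condition met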
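Compound: one test concentration per compound; Material: GST-GASC-1 enzyme fragment 2-372; Amount: GASC-1 enzyme at 10 nM final in reaction; Also added: H3K9me3 peptide substrate, Fe(II), 2-oxoglutarate; Technique: LANCE TR-FRET; Times: 30 min demethylation and 1 h detection at room temperature.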
* = called active by the depositor.

What do the screens show for `C[C@H](CO)N1C[C@H](C)[C@@H](CN(C)C(=O)Nc2ccc(F)cc2)OCc2ccccc2-c2c(n(C)c3ccccc23)C1=O`?
Pf Dd2 inh: -92.1*; GASC1 inh: -1.3

What do the screens show for `Cc1noc(C)c1S(=O)(=O)N(C)C[C@H]1OCCCC[C@@H](C)Oc2ccc(NS(C)(=O)=O)cc2C(=O)N([C@H](C)CO)C[C@@H]1C`?
Pf Dd2 inh: 44.8; IDH1 mut inh: -2.5; GASC1 inh: -0.6

How did Cc1noc(C)c1NC(=O)N(C)C[C@@H]1Oc2cc(C#CCN(C)C)ccc2S(=O)(=O)N([C@H](C)CO)C[C@H]1C do in these assays?
Pf Dd2 inh: 7.8; IDH1 mut inh: 43.6*; GASC1 inh: 52.0*

Results for C[C@@H]1CN([C@H](C)CO)C(=O)Cc2cc(NC(=O)NC3CCCCC3)ccc2O[C@@H]1CN(C)Cc1ccncc1 ?
Pf Dd2 inh: 4.0; IDH1 mut inh: 8.6

What do the screens show for `CN1C(=O)c2cc(NC(=O)C3CCC3)ccc2OC[C@H]2O[C@H](CC(=O)NCC3CCCCC3)CC[C@H]21`?
Pf Dd2 inh: -22.9; GASC1 inh: 0.0

What do the screens show for `COc1ccc2c3c(n(C)c2c1)[C@@H](CO)N(C(=O)C1CCC1)CC31CN(C)C1`?
Pf Dd2 inh: 4.8; GASC1 inh: 0.3

How did C[C@@H]1CCCCO[C@H](CN(C)C(=O)Nc2ccc(F)cc2)[C@@H](C)CN([C@@H](C)CO)C(=O)c2cc(NC(=O)Cc3ccccc3)ccc2O1 do in these assays?
Pf Dd2 inh: -61.0; IDH1 mut inh: 2.9; GASC1 inh: -0.4

Results for C[C@@H]1CN([C@H](C)CO)C(=O)c2c(c3ccccc3n2C)-c2ccccc2CO[C@H]1CN(C)Cc1ccc(Oc2ccccc2)cc1 ?
Pf Dd2 inh: -86.9*

Results for C/C=C/c1ccc([C@@H]2[C@@H](CO)N(c3nc(CC)cs3)[C@@H]2CNC(C)C)cc1 ?
Pf Dd2 inh: -78.5; GASC1 inh: -1.7

How did C[C@@H]1CCCCO[C@@H](CN(C)CC2CC2)[C@@H](C)CN([C@H](C)CO)C(=O)c2cc(NC(=O)CCCCCC(=O)Nc3ccccc3N)ccc2O1 do in these assays?
Pf Dd2 inh: -78.0; GASC1 inh: -0.4

Results for C[C@H](CO)N1C[C@H](C)[C@@H](CN(C)S(=O)(=O)c2ccccc2)OCCCC[C@H](C)Oc2ccc(NC(=O)Nc3cccc4ccccc34)cc2C1=O ?
Pf Dd2 inh: -42.6; IDH1 mut inh: -0.8; GASC1 inh: -2.3

Results for Cc1ccc(S(=O)(=O)Nc2ccc3c(c2)C(=O)N([C@@H](C)CO)C[C@H](C)[C@H](CN(C)S(=O)(=O)c2ccc(Cl)cc2)OCCCC[C@@H](C)O3)cc1 ?
Pf Dd2 inh: -85.7*; IDH1 mut inh: 2.1; GASC1 inh: 0.0

Results for COc1ccc2c3c(n(C)c2c1)[C@H](CO)N(C(=O)Nc1ccc(F)cc1)CC31CCN(Cc2ccccn2)CC1 ?
Pf Dd2 inh: -89.5*; GASC1 inh: 0.1

What do the screens show for `COc1ccc2c3c(n(C)c2c1)[C@@H](CO)N(C(=O)C1CCCCC1)CC31CCN(C(=O)Nc2cccc(F)c2)CC1`?
Pf Dd2 inh: 30.2

How did CC(C)(O)C#Cc1ccc([C@H]2[C@@H](CO)N3CCCCN(C(=O)c4ccc(F)cc4)C[C@H]23)cc1 do in these assays?
Pf Dd2 inh: -68.7; GASC1 inh: -0.7

Results for C[C@H]1CN([C@@H](C)CO)C(=O)c2cc(C#CCc3ccccc3)cnc2O[C@@H]1CN(C)Cc1ccc(C(=O)O)cc1 ?
Pf Dd2 inh: -23.1; IDH1 mut inh: 35.3*; GASC1 inh: 4.2

How did C[C@@H]1CN([C@@H](C)CO)C(=O)c2cccc(NC(=O)c3ccc(-c4nccs4)cc3)c2O[C@@H]1CN(C)Cc1ccccc1 do in these assays?
Pf Dd2 inh: -21.0; IDH1 mut inh: -0.8; GASC1 inh: -1.7

What do the screens show for `C[C@H](CO)N1C[C@H](C)[C@@H](CN(C)S(=O)(=O)c2ccc(F)cc2)Oc2c(NS(=O)(=O)c3cccs3)cccc2C1=O`?
Pf Dd2 inh: 14.7; GASC1 inh: -0.6

Results for CCCC#Cc1ccc([C@@H]2[C@@H](C#N)N(C(=O)C3CCCC3)[C@H]2CO)cc1 ?
Pf Dd2 inh: -22.6; GASC1 inh: 2.2

What do the screens show for `COCC(=O)Nc1ccc2c(c1)C(=O)N(C)[C@@H]1CC[C@H](CC(=O)NCc3cccc(F)c3)O[C@@H]1CO2`?
Pf Dd2 inh: 9.4; GASC1 inh: 2.1

What do the screens show for `CCC(=O)N1CC2(C1)CN(Cc1cccc(Cl)c1)[C@H](CO)c1c2c2ccc(OC)cc2n1C`?
Pf Dd2 inh: -92.1*; GASC1 inh: -0.5

Results for C[C@H](CO)N1C[C@H](C)[C@@H](CN(C)S(=O)(=O)c2ccc(F)cc2)OCc2ccccc2-c2c(n(C)c3ccccc23)C1=O ?
Pf Dd2 inh: -23.3; GASC1 inh: 0.8

Results for COc1ccc(NC(=O)CN(c2cc(Cl)c(Cl)cc2Cl)S(C)(=O)=O)c(OC)c1 ?
IDH1 mut inh: 0.2

What do the screens show for `CCC(=O)Nc1ccc2c(c1)C(=O)N(C)C[C@H](OC)[C@H](C)CN(C(=O)CC1CC1)[C@H](C)CO2`?
Pf Dd2 inh: 42.3; IDH1 mut inh: 0.0; GASC1 inh: -0.2

What do the screens show for `C[C@H]1CCCCO[C@H](CN(C)C(=O)Nc2ccc3c(c2)OCO3)[C@@H](C)CN([C@@H](C)CO)C(=O)c2cc(NC(=O)Cc3ccccc3)ccc2O1`?
Pf Dd2 inh: inconclusive; GASC1 inh: -0.6

What do the screens show for `COc1ccc2c3c(n(C)c2c1)[C@H](CO)N(CC1CC1)CC31CN(C(=O)c2ccc3c(c2)OCO3)C1`?
Pf Dd2 inh: -89.3*; GASC1 inh: -1.7

What do the screens show for `C[C@@H]1CN([C@H](C)CO)C(=O)c2cc(C#CCN(C)C)cnc2O[C@H]1CN(C)Cc1ccccc1F`?
Pf Dd2 inh: -10.4; IDH1 mut inh: 0.1; GASC1 inh: 3.9

How did C[C@H]1CN([C@@H](C)CO)C(=O)c2c(c3ccccc3n2C)-c2ccccc2CO[C@@H]1CN(C)S(=O)(=O)c1ccccc1 do in these assays?
Pf Dd2 inh: -79.2; GASC1 inh: -4.2

How did CNC[C@H]1OCCCC[C@H](C)Oc2ccc(N(C)C)cc2C(=O)N([C@@H](C)CO)C[C@@H]1C do in these assays?
IDH1 mut inh: 1.1; GASC1 inh: -1.7

How did CC1(C)CC(n2c(SCC(N)=O)nc3c(c2=O)C2(CCCCC2)Cc2ccccc2-3)CCO1 (stereo not given) do in these assays?
IDH1 mut inh: -0.1

What do the screens show for `COc1ccc(NC(=O)Nc2ccc3c(c2)C(=O)N([C@H](C)CO)C[C@@H](C)[C@H](CN(C)Cc2ccncc2)OCCCC[C@H](C)O3)cc1`?
Pf Dd2 inh: 1.5; IDH1 mut inh: 1.0; GASC1 inh: 2.9
